# Published values gathered from unrelated publications.
# Effect on: cell growth or viability
SMILES,cell line,assay,setting,endpoint,result
COC(=O)[C@H](C)Nc1ccnc(Nc2cccc(-c3cccnc3)c2)n1,BJ,ATP luminescence,72 h,EC50,> 8 µM
Oc1ccc(Nc2nc(-c3ccc(Cl)cc3)cs2)cc1,1205Lu,MTS,48 h,IC50,86.3 µM
O=C(Nc1cncc(-c2nc3ccccc3s2)c1)c1cc([N+](=O)[O-])c(N2CCNCC2)cc1Cl,BJ,ATP luminescence,,EC50,> 15.3 µM
CC#CC(=O)N1CC[C@@H](n2cc(-c3ccc(Oc4c(F)cccc4F)cc3)c3c(N)n[nH]c(=O)c32)C1,UPN1,ATP luminescence,72 h,GI50,2.21 µM
CN(C)C/C=C/C(=O)Nc1cc2c(Nc3ccc(F)c(Cl)c3)ncnc2cc1O[C@H]1CCOC1,KB-C2,ATP luminescence,"3 µM, 12 days, 3D culture",viability,67.7%
CC(=O)c1c(C)c2cnc(Nc3ccc(N4CCNCC4)cn3)nc2n(C2CCCC2)c1=O,MDA-MB-157,resazurin,,GI50,> 5 µM
CCNc1ccnc(Nc2cccc(-c3cccnc3)c2)n1,BJ,ATP luminescence,72 h,EC50,> 21 µM
COc1ccc(-c2ccc(-c3ccc(C(=N)N)nc3)s2)cc1,ACHN,,,GI50,1.84 µM
C=CC(=O)N1CCC[C@@H](n2nc(-c3ccc(Oc4ccccc4)cc3)c3c(N)ncnc32)C1,UPN1,ATP luminescence,72 h,GI50,4.87 µM
Cc1cc(Cl)c(Cl)cc1NC(=O)c1ccc(N2CCNCC2)nc1,BJ,ATP luminescence,,EC50,> 24 µM
c1cc(Nc2nccc(NC3CCCCC3)n2)cc(-c2ncco2)c1,BJ,ATP luminescence,72 h,EC50,> 45 µM
C[C@]12CC[C@@H]3c4ccc(O)cc4CC[C@H]3[C@@H]1CC[C@@H]2O,OVCAR-3,ATP luminescence,72 h,EC90,76.1 µM
COc1cc(-c2ccc(-c3ccc(C(=N)N)nc3)s2)cc(OC)c1OC,OVCAR-3,SRB,,GI50,2.6 µM
CC(C)Nc1ccnc(Nc2cccc(-c3cccnc3)c2)n1,BJ,ATP luminescence,72 h,EC50,> 17 µM
